Data as given in ChEMBL document CHEMBL1148785, “Second generation tetrahydroquinoline-based protein farnesyltransferase inhibitors as antimalarials” (J Med Chem, 2007).
Values joined by “and” are separate entries in the source; they are usually repeats but may differ in a detail not shown here. Equal values may be shown once.

Legend:
Plasmodium falciparum [1] = test: Inhibition of Plasmodium falciparum protein farnesyltransferase at 50 nM by scintillation proximity assay
Plasmodium falciparum [2] = test: Inhibition of Plasmodium falciparum protein farnesyltransferase at 0.5 nM by scintillation proximity assay
Plasmodium falciparum [3] = test: Inhibition of Plasmodium falciparum protein farnesyltransferase at 5 nM by scintillation proximity assay
Plasmodium falciparum [4] = test: Antimalarial activity against Plasmodium falciparum K1; assay type: functional; conditions: read-out: ED50 (the source's name)
How it was run: (§1)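 Asynchronous culture in type A+ erythrocytes at 0.5% parasitemia and 0.5% hematocrit, grown in RPMI-1640 with 20% heat-inactivated human A+ plasma. Compound was serially diluted from a top final 5 µM, with DMSO vehicle as 100% growth. Plates ran 48 h at 37 °C under 5% CO2/5% O2/90% N2, then [3H]-hypoxanthine (0.3 µCi) for 24 h. Filter-harvested counts were corrected for the uninfected-RBC background. ED50 by linear regression; duplicates averaged.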

Plasmodium falciparum [5] = test: Antimalarial activity against Plasmodium falciparum 3D7; assay type: functional; conditions: read-out: ED50 (the source's name); how it was run: as §1

Compound	inhibition (Plasmodium falciparum [1])	inhibition (Plasmodium falciparum [2])	inhibition (Plasmodium falciparum [3])	EC50 (Plasmodium falciparum [4]; Plasmodium falciparum, K1)	EC50 (Plasmodium falciparum [5]; Plasmodium falciparum, 3D7)	EC50 (Plasmodium falciparum [4])	EC50 (Plasmodium falciparum [5])
COC(=O)c1ccc(CN(C2Cc3cc(C#N)ccc3N(Cc3cncn3C)C2)S(=O)(=O)c2cn(C)cn2)cc1 (stereo not drawn)	62%	1%	10%				
COC(=O)N1CCC(CN(C2Cc3cc(C#N)ccc3N(Cc3cncn3C)C2)S(=O)(=O)c2ccccn2)CC1 (stereo not drawn)	98% and 100% (2×)						
Cn1cnc(S(=O)(=O)N(Cc2ccc(-n3cncn3)cc2)C2Cc3cc(C#N)ccc3N(Cc3cncn3C)C2)c1 (stereo not drawn)	93%		54%	340 nM	330 nM		
Cn1cncc1CN1CC(N(CCN2C(=O)c3ccccc3C2=O)S(=O)(=O)c2ccccn2)Cc2cc(C#N)ccc21 (stereo not drawn)	96%	46%	77%		1880 nM		
Cc1c(S(=O)(=O)N(Cc2cc(Br)ccc2F)C2Cc3cc(C#N)ccc3N(Cc3cncn3C)C2)ncn1C (stereo not drawn)	98%	13%	87%		850 nM		
Cc1nn(-c2ccccc2)nc1CN(C1Cc2cc(C#N)ccc2N(Cc2cncn2C)C1)S(=O)(=O)c1ccccn1 (stereo not drawn)	97%		66%	600 nM	140 nM		
C=C(Br)CN(C1Cc2cc(C#N)ccc2N(Cc2cnc[nH]2)C1)S(=O)(=O)c1cn(C)cn1 (stereo not drawn)	94%				120 nM		
Cc1ccsc1S(=O)(=O)N(Cc1ccc(S(C)(=O)=O)cc1)C1Cc2cc(C#N)ccc2N(Cc2cncn2C)C1 (stereo not drawn)	97%	13%	55%		830 nM		
Cn1cncc1CN1CC(N(Cc2ccc(Br)cc2)S(=O)(=O)c2ccccn2)Cc2cc(C#N)ccc21 (stereo not drawn)	66%		15%	750 nM	520 nM		
Cn1cncc1CN1CC(N(Cc2ccccc2F)C(=O)c2c[nH]cn2)Cc2cc(C#N)ccc21 (stereo not drawn)		39%	88%		75 nM		
CN(C)CC(=O)N(Cc1ccccc1F)C1Cc2cc(C#N)ccc2N(Cc2cncn2C)C1 (stereo not drawn)		0%	16%		2700 nM		
Cn1cncc1CN1CC(N(Cc2ccc(C(F)(F)F)o2)S(=O)(=O)c2ccccn2)Cc2cc(C#N)ccc21 (stereo not drawn)	84%		39%	690 nM	750 nM		
Cn1cnc(S(=O)(=O)N(Cc2ccccc2F)C2Cc3cc(C#N)ccc3N(Cc3cncn3C)C2)c1 (stereo in doubt; 110) [listing 1 of 2 here]	100%	65%	99%				
Cn1cncc1CN1CC(N(CC(N)=O)S(=O)(=O)c2ccccn2)Cc2cc(C#N)ccc21 (stereo not drawn)	82%		37%	2200 nM	1600 nM		
Cn1cnc(S(=O)(=O)N(Cc2ccccc2)C2Cc3cc(C#N)ccc3N(Cc3cnc[nH]3)C2)c1 (stereo not drawn)	93%				120 nM		
COC(=O)NCCCCN(C1Cc2cc(C#N)ccc2N(Cc2cncn2C)C1)S(=O)(=O)c1ccccn1 (stereo not drawn)	99%	25%	84%		230 nM		
CCC(C)NC(=O)c1ccc2c(c1)CC(N(CC(=O)NC(C)(C)C)S(=O)(=O)c1cn(C)cn1)CN2Cc1cncn1C (stereo not drawn)	35%	0%	2%		> 5000 nM		
Cn1cncc1CN1CC(N(Cc2cccc(-n3cccc3)c2)S(=O)(=O)c2ccccn2)Cc2cc(C#N)ccc21 (stereo not drawn)	97%		69%	617 nM	143 nM		
Cn1cncc1CN1CC(N(Cc2ccc(S(C)(=O)=O)cc2)S(=O)(=O)c2cccc(F)c2)Cc2cc(C#N)ccc21 (stereo not drawn)	96%	8%	67%		600 nM		
Cn1cnc(S(=O)(=O)N(Cc2ccc(S(=O)(=O)c3ccccc3)cc2)C2Cc3cc(C#N)ccc3N(Cc3cncn3C)C2)c1 (stereo not drawn)	99%	30%	90%		390 nM		

Compound	inhibition (Plasmodium falciparum [1])	inhibition (Plasmodium falciparum [2])	inhibition (Plasmodium falciparum [3])	EC50 (Plasmodium falciparum [4]; Plasmodium falciparum, K1)	EC50 (Plasmodium falciparum [5]; Plasmodium falciparum, 3D7)	EC50 (Plasmodium falciparum [4])	EC50 (Plasmodium falciparum [5])
COC(=O)N(Cc1ccccc1F)C1Cc2cc(C#N)ccc2N(Cc2cncn2C)C1 (stereo not drawn)	26%	6%	9%		2900 nM		
COC(=O)N1CCC(CN(C2Cc3cc(C#N)ccc3N(Cc3cncn3C)C2)S(=O)(=O)c2nccn2C)CC1 (stereo not drawn)	96%	15%	67%		38 nM		
Cn1cncc1CN1CC(N(CCCCN2C(=O)c3ccccc3C2=O)S(=O)(=O)c2ccccn2)Cc2cc(C#N)ccc21 (stereo not drawn)	92%		63%	3600 nM	820 nM		
Cn1cnc(S(=O)(=O)N(CC(=O)NC(C)(C)C)C2Cc3cc(C(=O)NCc4ccccc4)ccc3N(Cc3cncn3C)C2)c1 (stereo not drawn)	59%	0%	1%		4600 nM		
COCC(=O)N(Cc1ccccc1F)C1Cc2cc(C#N)ccc2N(Cc2cncn2C)C1 (stereo not drawn)	56%	11%	19%		290 nM		
Cn1cnc(CN2CC(N(CC3CCN(C(=O)OC(C)(C)C)CC3)S(=O)(=O)c3ccccn3)Cc3cc(-c4ccccc4)ccc32)c1 (stereo not drawn)	22%	0%	15%		2700 nM		
CCS(=O)(=O)c1ccc(CN(C2Cc3cc(C#N)ccc3N(Cc3cncn3C)C2)S(=O)(=O)c2cn(C)cn2)cc1 (stereo not drawn)	100%	77%	100%		40 nM		
Cn1cnc(CN2CC(N(CC3CCN(C(=O)OC(C)(C)C)CC3)S(=O)(=O)c3cn(C)cn3)Cc3cc(-c4ccccc4)ccc32)c1 (stereo not drawn)	33%	0%	10%		860 nM		
Cc1oncc1CN(C1Cc2cc(C#N)ccc2N(Cc2cncn2C)C1)S(=O)(=O)c1ccccn1 (stereo not drawn)	94%		62%	2800 nM	450 nM		
Cn1cnc(S(=O)(=O)N(Cc2ccccc2F)C2Cc3cc(C#N)ccc3N(Cc3cncn3C)C2)c1 (stereo in doubt; 212) [listing 1 of 2 here]						500 nM	580 nM
Cn1cncc1CN1CC(N(CC2CCNCC2)S(=O)(=O)c2ccccn2)Cc2cc(C#N)ccc21 (stereo not drawn)	18%	0%	6%				
CCS(=O)(=O)c1ccc(CN(C2Cc3cc(C#N)ccc3N(Cc3cncn3C)C2)S(=O)(=O)c2ncn(C)c2C)cc1 (stereo not drawn)	97%	10%	76%		640 nM		
Cn1cnc(S(=O)(=O)N(Cc2ccccc2F)C2Cc3cc(C#N)ccc3N(Cc3cncn3C)C2)c1 (stereo in doubt; 212) [listing 2 of 2 here]	96%	12%	76%				
Cn1cnc(S(=O)(=O)N(CCN2C(=O)c3ccccc3C2=O)C2Cc3cc(C#N)ccc3N(Cc3cncn3C)C2)c1 (stereo not drawn)	98%		97%	18 nM	14 nM		
Cn1cncc1CN1CC(N(Cc2ccccc2F)C(=O)c2cnns2)Cc2cc(C#N)ccc21 (stereo not drawn)		13%	66%		340 nM		
Cn1cnc(S(=O)(=O)N(Cc2ccccc2F)C2Cc3cc(C#N)ccc3N(Cc3cncn3C)C2)c1 (stereo in doubt; 110) [listing 2 of 2 here]						18 nM	18 nM
CNC(=O)c1ccc2c(c1)CC(N(CC(=O)NC(C)(C)C)S(=O)(=O)c1cn(C)cn1)CN2Cc1cncn1C (stereo not drawn)	69%	12%	20%		1200 nM		
Cn1cncc1CN1CC(N(Cc2cccc(-n3cccn3)c2)S(=O)(=O)c2ccccn2)Cc2cc(C#N)ccc21 (stereo not drawn)	90%		52%	850 nM	850 nM		
COC(=O)N1CCC(CN(C2Cc3cc(C#N)ccc3N(Cc3cncn3C)C2)S(=O)(=O)c2cccnc2)CC1 (stereo not drawn)	99%	48%	93%		100 nM		
